Measurements from ChEMBL document CHEMBL2346536, “Biscatecholate-monohydroxamate mixed ligand siderophore-carbacephalosporin conjugates are selective sideromycin antibiotics that target Acinetobacter baumannii” (2013).
In brackets after ≈: the same amount, converted by molar mass. Activity calls are given as the source filed them. No cut-off for these calls is given here.

Columns and labels:
Klebsiella pneumoniae = assay: Antibacterial activity against Klebsiella pneumoniae ATCC 700603 after 18 hrs by broth microdilution method; format: functional; details: ATCC 700603, 18 h
In short: (§1)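 Broth microdilution MICs per CLSI guidelines, read by visual end point; each compound tested in triplicate.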

Pseudomonas aeruginosa = assay: Antibacterial activity against Pseudomonas aeruginosa ATCC 27853 after 18 hrs by broth microdilution method; format: functional; details: ATCC 27853, 18 h; in short: as §1
Escherichia coli = assay: Antibacterial activity against Escherichia coli ATCC 25922 after 18 hrs by broth microdilution method; format: functional; details: ATCC 25922, 18 h; in short: as §1
Klebsiella aerogenes = assay: Antibacterial activity against Enterobacter aerogenes ATCC 35029 after 18 hrs by broth microdilution method; format: functional; details: ATCC 35029, 18 h; in short: as §1
Staphylococcus aureus [1] = assay: Antibacterial activity against Staphylococcus aureus SG 511 after 18 hrs by broth microdilution method; format: functional; details: SG 511, 18 h; in short: as §1
Enterococcus faecium = assay: Antibacterial activity against Enterococcus faecium NCTC 7171 after 18 hrs by broth microdilution method; format: functional; details: NCTC 7171, 18 h; in short: as §1
Acinetobacter baumannii [2] = assay: Antibacterial activity against Acinetobacter baumannii ATCC 17961 after 18 hrs by broth microdilution method; format: functional; details: ATCC 17961, 18 h; in short: as §1
Acinetobacter baumannii [3] = assay: Antibacterial activity against Acinetobacter baumannii ATCC 17961 in Fe(3)-deficient Mueller-Hinton no.2 broth media assessed as diameter of growth inhibition zone after 18 to 24 hrs by agar diffusion assay; format: functional
In short: (§2)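 Modified Kirby–Bauer agar diffusion on Mueller–Hinton no. 2 agar, made iron-deficient with 100 μM 2,2′-bipyridine or iron-supplemented with 100 μM FeCl₃. Read-out was growth inhibition zone diameter (mm), averaged over three independent trials.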

Staphylococcus aureus [4] = assay: Antibacterial activity against Staphylococcus aureus SG 511 at 0.5 mM after 18 to 24 hrs by agar diffusion assay in presence of Fe3-complex of N-[5-(3-{[4-(2,3-Dihydroxy-benzoylamino)-butyl]-[3-(2,3-dihydroxy-benzoylamino)-propyl]-carbamoyl}-propionylamino)-pentyl]-N-hydroxy-succinamic acid; format: functional, organism-based
In short: (§3)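 Paper-strip competition on agar. LB cultures grown 18–24 h were suspended in 0.9% saline at […] (0.5 McFarland), then 0.1 mL was mixed into 34 mL MHII agar + 2,2′-bipyridine at 47 °C. Strips were soaked in 0.5 mM sideromycin or 2.0 mM siderophore (1:10 DMSO:MeOH). Plates ran 37 °C for 18–24 h and were photographed at 48 h.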

Acinetobacter baumannii [5] = assay: Antibacterial activity against Acinetobacter baumannii ATCC 17961 in Fe(3)-supplemented Mueller-Hinton no.2 broth media assessed as diameter of growth inhibition zone after 18 to 24 hrs by agar diffusion assay; format: functional; in short: as §2
Acinetobacter baumannii [6] = assay: Antibacterial activity against Acinetobacter baumannii ATCC 17961 at 0.5 mM after 18 to 24 hrs by agar diffusion assay in presence of Fe3-complex of N-[5-(3-{[4-(2,3-Dihydroxy-benzoylamino)-butyl]-[3-(2,3-dihydroxy-benzoylamino)-propyl]-carbamoyl}-propionylamino)-pentyl]-N-hydroxy-succinamic acid; format: functional, organism-based; in short: as §3
Acinetobacter baumannii [7] = assay: Antibacterial activity against Acinetobacter baumannii ATCC 17961 at 0.5 mM after 18 to 24 hrs by agar diffusion assay in presence of N-[5-(3-{[4-(2,3-Dihydroxy-benzoylamino)-butyl]-[3-(2,3-dihydroxy-benzoylamino)-propyl]-carbamoyl}-propionylamino)-pentyl]-N-hydroxy-succinamic acid; format: functional, organism-based; in short: as §3
Acinetobacter baumannii [8] = assay: Antibacterial activity against Acinetobacter baumannii ATCC 17961 in Fe(3)-supplemented Mueller-Hinton no.2 broth media after 18 hrs by broth microdilution method; format: functional; details: ATCC 17961, 18 h
In short: (§4)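 CLSI broth microdilution in cation-adjusted Mueller–Hinton no. 2 broth. The iron-deficient broth contained 100 μM 2,2′-bipyridine and the iron-supplemented broth 100 μM FeCl₃. MIC was read by visual end point, each compound in triplicate.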

Staphylococcus aureus [9] = assay: Antibacterial activity against Staphylococcus aureus SG 511 at 0.5 mM after 18 to 24 hrs by agar diffusion assay in presence of N-[5-(3-{[4-(2,3-Dihydroxy-benzoylamino)-butyl]-[3-(2,3-dihydroxy-benzoylamino)-propyl]-carbamoyl}-propionylamino)-pentyl]-N-hydroxy-succinamic acid; format: functional, organism-based; in short: as §3
Staphylococcus aureus [10] = assay: Antibacterial activity against Staphylococcus aureus SG 511 in Fe(3)-deficient Mueller-Hinton no.2 broth media assessed as diameter of growth inhibition zone after 18 to 24 hrs by agar diffusion assay; format: functional, organism-based; in short: as §2
Staphylococcus aureus [11] = assay: Antibacterial activity against Staphylococcus aureus SG 511 in Fe(3)-supplemented Mueller-Hinton no.2 broth media after 18 hrs by broth microdilution method; format: functional; details: SG 511, 18 h; in short: as §4
Staphylococcus aureus [12] = assay: Antibacterial activity against Staphylococcus aureus SG 511 in Fe(3)-deficient Mueller-Hinton no.2 broth media after 18 hrs by broth microdilution method; format: functional; details: SG 511, 18 h; in short: as §4
Acinetobacter baumannii [13] = assay: Antibacterial activity against Acinetobacter baumannii ATCC 17961 in Fe(3)-deficient Mueller-Hinton no.2 broth media after 18 hrs by broth microdilution method; format: functional; details: ATCC 17961, 18 h; in short: as §4
Staphylococcus aureus [14] = assay: Antibacterial activity against Staphylococcus aureus SG 511 in Fe(3)-supplemented Mueller-Hinton no.2 broth media assessed as diameter of growth inhibition zone after 18 to 24 hrs by agar diffusion assay; format: functional, organism-based; in short: as §2

MIC (Klebsiella pneumoniae) | MIC (Pseudomonas aeruginosa) | MIC (Escherichia coli) | MIC (Klebsiella aerogenes) | MIC (Staphylococcus aureus [1]) | MIC (Enterococcus faecium) | MIC (Acinetobacter baumannii [2]) | MIC (Acinetobacter baumannii [8]) | MIC (Staphylococcus aureus [11]) | MIC (Staphylococcus aureus [12]) | MIC (Acinetobacter baumannii [13]) | SMILES | diameter of the inhibition zone (DIZ) (Acinetobacter baumannii [3]) | Activity (Staphylococcus aureus [4]) | diameter of the inhibition zone (DIZ) (Acinetobacter baumannii [5]) | Activity (Acinetobacter baumannii [6]) | Activity (Acinetobacter baumannii [7]) | Activity (Staphylococcus aureus [9]) | Activity (Staphylococcus aureus [10]) | Activity (Staphylococcus aureus [14])
> 128 µM | > 128 µM | > 128 µM | > 128 µM | > 128 µM | > 128 µM | > 128 µM | – | – | – | – | O=C(CCC(=O)N(CCCCNC(=O)c1cccc(O)c1O)CCCNC(=O)c1cccc(O)c1O)NCCCCCN(O)C(=O)CCC(=O)N1CCN(c2cc3c(cc2F)c(=O)c(C(=O)O)cn3C2CC2)CC1 | – | – | – | – | – | – | – | –
> 128 µM | > 128 µM | 8 µM (≈ 8.4 µg/mL) | > 128 µM | 32 µM (≈ 33.6 µg/mL) | > 128 µM | 0.125 µM (≈ 0.131 µg/mL) | 0.5 µM (≈ 0.525 µg/mL) | 64 µM (≈ 67.2 µg/mL) | 32 µM (≈ 33.6 µg/mL) | 0.0078 µM (≈ 0.00819 µg/mL) | O=C(CCC(=O)N(CCCCNC(=O)c1cccc(O)c1O)CCCNC(=O)c1cccc(O)c1O)NCCCCCN(O)C(=O)CCC(=O)N[C@H](C(=O)N[C@@H]1C(=O)N2C(C(=O)O)=C(Cl)CC[C@H]12)c1ccccc1 | 20.6 mm | Active | 16.2 mm | inactive | inactive | Active | Active | Active
> 128 µM | > 128 µM | > 128 µM | > 128 µM | > 128 µM | > 128 µM | > 128 µM | – | – | – | – | O=C(O)CCC(=O)N(O)CCCCCNC(=O)CCC(=O)N(CCCCNC(=O)c1cccc(O)c1O)CCCNC(=O)c1cccc(O)c1O | – | – | – | – | – | – | – | –

Continued, molecule first:

SMILES | MIC (Klebsiella pneumoniae) | MIC (Pseudomonas aeruginosa) | MIC (Escherichia coli) | MIC (Klebsiella aerogenes) | MIC (Staphylococcus aureus [1]) | MIC (Enterococcus faecium) | MIC (Acinetobacter baumannii [2]) | MIC (Acinetobacter baumannii [8]) | MIC (Staphylococcus aureus [11]) | MIC (Staphylococcus aureus [12]) | MIC (Acinetobacter baumannii [13]) | diameter of the inhibition zone (DIZ) (Acinetobacter baumannii [3]) | Activity (Staphylococcus aureus [4]) | diameter of the inhibition zone (DIZ) (Acinetobacter baumannii [5]) | Activity (Acinetobacter baumannii [6]) | Activity (Acinetobacter baumannii [7]) | Activity (Staphylococcus aureus [9]) | Activity (Staphylococcus aureus [10]) | Activity (Staphylococcus aureus [14])
O=C(O)c1cn(C2CC2)c2cc(N3CCNCC3)c(F)cc2c1=O [CIPROFLOXACIN] | 0.25 µM (≈ 0.0828 µg/mL) | 0.125 µM (≈ 0.0414 µg/mL) | < 0.015 µM | < 0.015 µM | 0.5 µM (≈ 0.166 µg/mL) | 8 µM (≈ 2.65 µg/mL) | 0.25 µM (≈ 0.0828 µg/mL) | – | – | – | – | – | – | – | – | – | – | – | –
N[C@@H](C(=O)N[C@@H]1C(=O)N2C(C(=O)O)=C(Cl)CC[C@H]12)c1ccccc1 [LORACARBEF ANHYDROUS] | 128 µM (≈ 44.8 µg/mL) | > 128 µM | 2 µM (≈ 0.7 µg/mL) | > 128 µM | 1 µM (≈ 0.35 µg/mL) | 32 µM (≈ 11.2 µg/mL) | > 128 µM | – | – | – | – | – | – | – | – | – | – | – | –
